Ends that are not written are not given here.
The substances below were run against Human thrombin (Homo sapiens, UniProt P00734) (assay: Thrombin inhibitory assay with chromogenic substrate S-2238).
Assay type: biochemical
Outline: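 Human thrombin (2 U/mL working solution) premixed with test peptide at a range of concentrations. Chromogenic substrate S-2238 (1 mM solution) then added; blanks received buffer instead. All components were in 50 mM Tris-HCl, pH 7.5. Reaction ran 5 min at 37°C, with absorbance read at 375 nm. IC50 was taken as the peptide concentration giving 50% thrombin inhibition.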
With AEGYA [P1] the IC50 was 0.53 µM.
For EVVNQ [P2], the IC50 was 4.35 µM.
With FASRW [P5] the IC50 was 2.67 µM.
Work on FFQQSGG [FFQQSGG] yielded an IC50 of 2670 µM.
For FVEIQAL [FVEIQAL], the IC50 was 530 µM.
Work on SLVTKVS [SLVTKVS] yielded an IC50 of 4350 µM.

From paper PMC10783423 (Medicine, 2024)
